Measured values as given in ChEMBL document CHEMBL2331115, “Development of silicon-containing bis-phenol derivatives as androgen receptor antagonists: selectivity switching by C/Si exchange” (Bioorg Med Chem, 2013).
The source made the active and inactive calls. The calls are words filed in the database; no cut-off is given here.

Tests used:
Androgen receptor = molecular target: T1, Androgen receptor (Homo sapiens, UniProt P10275); assay: Antagonist activity at human androgen receptor expressed in HEK293 cells assessed as inhibition of transcriptional activity by luciferase and beta-galactosidase reporter gene assay; type: cell-based
T1 sequence (P10275 whole entry): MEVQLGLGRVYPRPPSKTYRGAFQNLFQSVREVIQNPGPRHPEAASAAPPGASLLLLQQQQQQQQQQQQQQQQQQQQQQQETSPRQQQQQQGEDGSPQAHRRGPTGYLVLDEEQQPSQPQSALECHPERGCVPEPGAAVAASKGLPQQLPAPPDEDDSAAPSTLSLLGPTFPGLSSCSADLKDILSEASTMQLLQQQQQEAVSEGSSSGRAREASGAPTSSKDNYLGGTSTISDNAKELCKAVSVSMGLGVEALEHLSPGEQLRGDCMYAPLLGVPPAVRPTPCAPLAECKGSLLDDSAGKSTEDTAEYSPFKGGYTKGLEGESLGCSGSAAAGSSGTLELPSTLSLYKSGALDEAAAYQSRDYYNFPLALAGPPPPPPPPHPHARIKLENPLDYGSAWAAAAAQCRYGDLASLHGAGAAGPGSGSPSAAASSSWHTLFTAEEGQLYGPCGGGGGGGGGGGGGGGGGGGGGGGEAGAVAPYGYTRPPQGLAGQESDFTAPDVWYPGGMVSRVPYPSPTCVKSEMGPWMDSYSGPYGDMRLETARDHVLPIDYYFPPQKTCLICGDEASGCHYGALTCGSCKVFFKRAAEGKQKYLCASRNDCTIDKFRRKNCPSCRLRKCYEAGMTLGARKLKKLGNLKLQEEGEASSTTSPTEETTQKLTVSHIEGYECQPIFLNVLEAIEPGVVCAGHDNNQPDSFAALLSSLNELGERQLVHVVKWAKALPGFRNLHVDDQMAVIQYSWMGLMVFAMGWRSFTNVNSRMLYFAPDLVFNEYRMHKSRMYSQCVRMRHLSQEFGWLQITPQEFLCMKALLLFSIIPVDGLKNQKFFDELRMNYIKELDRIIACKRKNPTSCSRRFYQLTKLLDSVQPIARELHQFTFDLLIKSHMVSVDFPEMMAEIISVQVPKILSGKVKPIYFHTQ

[1] = molecular target: T2, Vitamin D3 receptor (Homo sapiens) (UniProt P11473); assay: Agonist activity at CMX-GAL4 tagged human VDR expressed in HEK293 cells assessed as increase in transcriptional activity by luciferase reporter gene assay; type: cell-based
T2 sequence (whole entry): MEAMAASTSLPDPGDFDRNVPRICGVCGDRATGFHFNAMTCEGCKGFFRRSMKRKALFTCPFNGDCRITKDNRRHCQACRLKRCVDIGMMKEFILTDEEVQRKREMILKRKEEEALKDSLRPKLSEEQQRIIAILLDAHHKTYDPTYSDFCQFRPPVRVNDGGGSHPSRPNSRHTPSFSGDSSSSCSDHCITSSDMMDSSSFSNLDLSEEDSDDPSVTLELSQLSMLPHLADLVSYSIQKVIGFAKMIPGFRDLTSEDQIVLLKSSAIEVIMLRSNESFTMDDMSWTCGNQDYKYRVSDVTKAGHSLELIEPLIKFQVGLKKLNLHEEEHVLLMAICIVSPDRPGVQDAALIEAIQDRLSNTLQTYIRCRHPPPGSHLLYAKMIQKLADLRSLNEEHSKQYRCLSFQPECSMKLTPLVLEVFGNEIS
Method in brief: (§1)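 GAL4-hVDR ligand-binding fusion (CMX-GAL4 N-hVDR, 15 ng/well) cotransfected by calcium phosphate into HEK293 cells with TK-MH100x4-Luc reporter (50 ng) and β-galactosidase plasmid (10 ng). Cells grown in DMEM with 5% FBS, 37 °C, 5% CO2. Compound added 22 h post-transfection and cells harvested 16–20 h later. Luciferase normalized to β-galactosidase, means of triplicates. PC50 is the concentration giving 50% of the positive-control response.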

Homo sapiens = organism: Homo sapiens; assay: Selectivity index, ratio of agonist PC50 for CMX-GAL4 tagged human VDR to antagonist IC50 for human androgen receptor
Method in brief: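 Ratio of VDR PC50 to AR IC50. VDR PC50 comes from the GAL4-hVDR luciferase assay in HEK293 cells (50% of positive-control activity). AR IC50 is inhibition of hAR/ARE-luciferase transcription in HEK293 cells under testosterone, both β-galactosidase-normalized, means of three experiments.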

[2] = molecular target: T3, Androgen receptor (Homo sapiens) (UniProt P10275); assay: Agonist activity at human androgen receptor expressed in HEK293 cells assessed as increase in transcriptional activity in presence of 0.3 nM testosterone by luciferase and beta-galactosidase reporter gene assay; type: cell-based
T3 sequence (whole entry): T1 sequence (P10275 whole entry)
Method in brief: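 HEK293 cells in DMEM with 5% FBS, calcium-phosphate cotransfected with pSG5-hAR (33 ng/well), ARE-tlc-Luc reporter (33 ng) and β-galactosidase plasmid (10 ng). Compounds added 22 h after transfection, with 0.3 nM testosterone present. Harvested about 16–20 h later. Luciferase read and normalized to β-galactosidase, means of triplicates.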

LNCaP = assay: Growth inhibition of human LNCAP cells
HL-60 = assay: Induction of monocytic cell differentiation in human HL60 cells
Vitamin D3 receptor = molecular target: T4, Vitamin D3 receptor (Homo sapiens, UniProt P11473); assay: Agonist activity at VDR (unknown origin) by reporter gene assay; method in brief: as §1
T4 sequence (P11473 whole entry): T2 sequence (whole entry)

[3] = molecular target: Androgen receptor (Mus musculus) (UniProt P19091); assay: Agonist activity at androgen receptor in androgen-dependent mouse SC3 cells assessed as stimulation of cell growth after 3 days; type: cell-based; details: SC-3
Method in brief: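 Androgen-dependent mouse Shionogi carcinoma SC-3 cells grown 3 days at 37 °C, 5% CO2 in MEM-Alpha with 2% FBS plus test compound. Growth promotion scored by cell count.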

[4] = molecular target: Androgen receptor (Mus musculus) (UniProt P19091); assay: Potency index, ratio of IC50 for hydroxyflutamide to IC50 for compound against androgen receptor in androgen-dependent mouse SC3 cells assessed as inhibition of testosterone-induced cell growth after 3 days; type: cell-based; details: SC-3
Method in brief: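 SC-3 cells cultured 3 days at 37 °C, 5% CO2 in MEM-Alpha with 2% FBS and 10 nM testosterone, with or without compound. Cell number with testosterone alone set as 100%. IC50 is the concentration halving the testosterone-induced increase in cells, means of three experiments. Index is the reference antagonist IC50 divided by the compound IC50.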

Androgen receptor (Mus musculus), sequence (P19091 whole entry): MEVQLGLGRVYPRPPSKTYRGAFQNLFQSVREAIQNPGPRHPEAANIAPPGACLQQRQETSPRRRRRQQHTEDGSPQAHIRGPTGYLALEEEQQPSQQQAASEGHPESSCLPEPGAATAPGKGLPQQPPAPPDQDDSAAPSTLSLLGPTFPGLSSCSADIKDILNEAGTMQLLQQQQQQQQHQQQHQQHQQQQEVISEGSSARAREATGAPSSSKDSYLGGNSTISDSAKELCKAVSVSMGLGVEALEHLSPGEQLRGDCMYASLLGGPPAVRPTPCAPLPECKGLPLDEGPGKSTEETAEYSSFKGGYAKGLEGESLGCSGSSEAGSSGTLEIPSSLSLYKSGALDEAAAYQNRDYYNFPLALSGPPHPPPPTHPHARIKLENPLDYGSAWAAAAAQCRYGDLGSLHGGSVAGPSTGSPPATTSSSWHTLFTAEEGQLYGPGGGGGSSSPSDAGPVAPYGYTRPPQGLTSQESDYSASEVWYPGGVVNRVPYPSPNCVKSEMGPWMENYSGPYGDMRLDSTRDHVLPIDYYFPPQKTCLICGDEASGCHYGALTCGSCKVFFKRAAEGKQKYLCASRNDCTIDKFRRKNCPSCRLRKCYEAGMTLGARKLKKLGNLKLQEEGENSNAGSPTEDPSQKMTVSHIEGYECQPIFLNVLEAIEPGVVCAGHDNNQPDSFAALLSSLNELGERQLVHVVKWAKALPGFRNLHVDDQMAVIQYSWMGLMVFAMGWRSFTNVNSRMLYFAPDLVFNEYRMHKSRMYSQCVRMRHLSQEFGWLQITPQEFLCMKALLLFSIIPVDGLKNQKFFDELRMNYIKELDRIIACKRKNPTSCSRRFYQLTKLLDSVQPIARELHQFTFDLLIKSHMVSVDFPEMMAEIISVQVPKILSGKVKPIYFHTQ

Row | Structure (SMILES) | IC50 (Androgen receptor) [µM] | PC50 [1] | Selectivity Index (Homo sapiens) | Activity [2] | EC50 (LNCaP) [µM] | EC50 (HL-60) [µM] | EC50 (Vitamin D3 receptor) [µM] | Activity [3] | Ratio IC50 [4]
1 | CC[Si](CC)(c1ccc(NC[C@H](O)CO)c(C)c1)c1ccc(OCC(=O)C(C)(C)C)c(C)c1 | > 10 | 2.5 µM | – | – | – | – | – | – | –
2 | CC[Si](CC)(c1ccc(OC[C@@H](O)CO)c(C)c1)c1ccc(OC[C@@H](O)C(C)(C)C)c(C)c1 | 8.3 | 2.2 µM | 0.27 | – | – | – | – | – | –
3 | CC[Si](CC)(c1ccc(OCC(=O)C(C)(C)C)c(C)c1)c1ccc(OCC2CO2)c(C)c1 (racemic) | > 10 | 4.8 µM | 0.48 | inactive | – | – | – | – | –
4 | CC(C)(O)C(=O)Nc1ccc([N+](=O)[O-])c(C(F)(F)F)c1 | – | inactive | – | – | – | – | – | – | –
5 | CCC(CC)(c1ccc(OCC(=O)C(C)(C)C)c(C)c1)c1ccc(OCC(=O)C(C)(C)C)c(C)c1 | > 10 | 4.6 µM | < 0.46 | inactive | 0.02 | 0.03 | 0.04 | – | –
6 | CC[Si](CC)(c1ccc(O)c(C)c1)c1ccc(OC[C@H](O)C(C)(C)C)c(C)c1 | > 10 | 8.2 µM | – | – | – | – | – | – | –
7 | CC[Si](CC)(c1ccc(NC[C@@H](O)CO)c(C)c1)c1ccc(OCC(=O)C(C)(C)C)c(C)c1 | > 10 | 7 µM | – | – | – | – | – | – | –
8 | CC[Si](CC)(c1ccc(OCC(=O)C(C)(C)C)c(C)c1)c1ccc(OC[C@H](O)CO)c(C)c1 | 4 | 3.7 µM | 0.93 | – | – | – | – | inactive | –
9 | CC[Si](CC)(c1ccc(OC[C@H](O)CO)c(C)c1)c1ccc(OC[C@H](O)C(C)(C)C)c(C)c1 | 6.7 | 2.1 µM | 0.31 | – | – | – | – | – | –
10 | CC[Si](CC)(c1ccc(OCC(O)CO)c(C)c1)c1ccc(OCC(O)C(C)(C)C)c(C)c1 (mixture of isomers) | 6.8 | 0.92 µM | 0.14 | inactive | – | – | – | – | –
11 | CC[Si](CC)(c1ccc(OC[C@@H](O)CO)c(C)c1)c1ccc(OC[C@H](O)C(C)(C)C)c(C)c1 (mixture of isomers) | 5.8 | 0.81 µM | 0.14 | – | – | – | – | – | –
12 | CCC(CC)(c1ccc(OCC(=O)C(C)(C)C)c(C)c1)c1ccc(OCC2CO2)c(C)c1 (racemic) | > 10 | 0.68 µM | < 0.068 | inactive | – | – | – | – | –
13 | CC[Si](CC)(c1ccc(OCC(=O)C(C)(C)C)c(C)c1)c1ccc(OC[C@@H](O)CO)c(C)c1 | > 10 | 2 µM | – | – | – | – | – | – | –
14 | CC[Si](CC)(c1ccc(OCC(=O)C(C)(C)C)c(C)c1)c1ccc(OCC(=O)C(C)(C)C)c(C)c1 | 6.2 | > 30 µM | > 4.8 | inactive | – | – | – | – | –
15 | CCC(CC)(c1ccc(OCC(O)CO)c(C)c1)c1ccc(OCC(O)C(C)(C)C)c(C)c1 (mixture of isomers) [LG-190178] | > 10 | 0.14 µM | – | inactive | 0.02 | 0.03 | – | – | –
16 | CC[Si](CC)(c1ccc(OC[C@H](O)CO)c(C)c1)c1ccc(OC[C@@H](O)C(C)(C)C)c(C)c1 | 7.4 | > 10 µM | > 1.4 | – | – | – | – | inactive | 20
